Experimental data reported in PubChem BioAssay.
Activity calls are given as the source filed them.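 The calls were made as follows, unless noted: active = viability at or under a set limit in both replicates, limit being median viability minus 3 SD (cut at about 48% in these data, passing the limit was not always enough); inconclusive = at or under the limit in just one replicate; inactive = at or above the limit in both replicates.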

What was measured:
[1] = Her2 expression decrease, cell viability multiplex – SKBR3 breast tumor cells, AlphaScreen, ATP viability, primary screen (AID 461;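 active = Her2 level under about 52% in both replicate screens, with viability over 70% of control, limit read from the data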;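 as to Her2 level: lower value means less Her2 protein in the cells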;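 as to viability: percent of carrier control wells set as 100% viability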); conditions: SKBR3 Her2 protein level, 18-24 h, measured here: SKBR3 viability, ATP luminescence, at 10 µM
[2] = biological target: Receptor tyrosine-protein kinase erbB-2 (Homo sapiens) (UniProt P04626); experiment: as above; conditions: 18-24 h, at 10 µM, stronger effect = lower value
[3] = reduced viability of SK-BR-3 breast cancer cells – cell-based, 24 h, human, pilot screen (AID 572;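 active = viability at or below 10% of carrier control in both of two separate runs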;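 also: compound exposure lasted between 18 and 24 h rather than exactly 24 h; 100% = carrier-treated control wells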); conditions: SK-BR-3 viability, CellTiter-Glo luminescence, at 10 µM, stronger effect = lower value
[4] = HUVEC growth inhibition – cell-based, human, primary screen (AID 575;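 active = viability at or below 30% in both replicate assays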;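 also: 100% = median of untreated cell wells with 0.1% DMSO on each plate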); conditions: HUVEC proliferation, CellTiter-Glo luminescence, 72 h; at 10 µM; stronger effect = lower value
In short: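 Test system: primary human umbilical vein endothelial cells. Quantity: 1250 cells/well. Compound: single 10 µM dose, 0.1% DMSO, from 5x medium stock. Timing: 72 h treatment at 37 °C. Detection: ATP-based CellTiter-Glo luminescent read. Benchmarks: vehicle and MePR control wells. Format: 384-well plates coated with collagen.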

[5] = H69AR cell proliferation blockers – human, duplicate replicates, primary screen (AID 580); conditions: H69AR lung tumor cells viability, ATP luminescence, 72 h; at 10 µM; stronger effect = lower value;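 also: 100% = mean luminescence of untreated wells and 0% = no signal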
[6] = MRP1 drug-resistance reversers in H69AR cells – cell-based, doxorubicin co-treatment, pilot screen (AID 601;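 active = viability loss from added drug above about 55%, and viability with drug at most 40%, in both replicates, limit read from the data, passing the limit was not always enough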); conditions: CellTiter-Glo, 72 h, at 10 µM; for differential viability (reversal): stronger effect = higher value
[7] = yeast transport mutant growth inhibition pilot in 384-well plates, post-Golgi transport modulator project (AID 636; in the data active = inhibition above about 31%); conditions: absorbance 615 nm, about 18 h, stronger effect = higher value
[8] = growth suppression of yeast trafficking mutant, preliminary HTS, modulators of trafficking downstream of Golgi apparatus project, 1536-format plate, OD 615 nm (AID 637; in the data active = inhibition above about 30%); conditions: yeast transport mutant growth, absorbance 615 nm, 18 h; stronger effect = higher value
[9] = H69AR cells + 2 uM doxorubicin, measured here: viability with 2 uM doxorubicin, stronger effect = lower value
[10] = H69AR cells, compound alone cytotoxicity

Receptor tyrosine-protein kinase erbB-2 (Homo sapiens), sequence (P04626 whole entry, looked up): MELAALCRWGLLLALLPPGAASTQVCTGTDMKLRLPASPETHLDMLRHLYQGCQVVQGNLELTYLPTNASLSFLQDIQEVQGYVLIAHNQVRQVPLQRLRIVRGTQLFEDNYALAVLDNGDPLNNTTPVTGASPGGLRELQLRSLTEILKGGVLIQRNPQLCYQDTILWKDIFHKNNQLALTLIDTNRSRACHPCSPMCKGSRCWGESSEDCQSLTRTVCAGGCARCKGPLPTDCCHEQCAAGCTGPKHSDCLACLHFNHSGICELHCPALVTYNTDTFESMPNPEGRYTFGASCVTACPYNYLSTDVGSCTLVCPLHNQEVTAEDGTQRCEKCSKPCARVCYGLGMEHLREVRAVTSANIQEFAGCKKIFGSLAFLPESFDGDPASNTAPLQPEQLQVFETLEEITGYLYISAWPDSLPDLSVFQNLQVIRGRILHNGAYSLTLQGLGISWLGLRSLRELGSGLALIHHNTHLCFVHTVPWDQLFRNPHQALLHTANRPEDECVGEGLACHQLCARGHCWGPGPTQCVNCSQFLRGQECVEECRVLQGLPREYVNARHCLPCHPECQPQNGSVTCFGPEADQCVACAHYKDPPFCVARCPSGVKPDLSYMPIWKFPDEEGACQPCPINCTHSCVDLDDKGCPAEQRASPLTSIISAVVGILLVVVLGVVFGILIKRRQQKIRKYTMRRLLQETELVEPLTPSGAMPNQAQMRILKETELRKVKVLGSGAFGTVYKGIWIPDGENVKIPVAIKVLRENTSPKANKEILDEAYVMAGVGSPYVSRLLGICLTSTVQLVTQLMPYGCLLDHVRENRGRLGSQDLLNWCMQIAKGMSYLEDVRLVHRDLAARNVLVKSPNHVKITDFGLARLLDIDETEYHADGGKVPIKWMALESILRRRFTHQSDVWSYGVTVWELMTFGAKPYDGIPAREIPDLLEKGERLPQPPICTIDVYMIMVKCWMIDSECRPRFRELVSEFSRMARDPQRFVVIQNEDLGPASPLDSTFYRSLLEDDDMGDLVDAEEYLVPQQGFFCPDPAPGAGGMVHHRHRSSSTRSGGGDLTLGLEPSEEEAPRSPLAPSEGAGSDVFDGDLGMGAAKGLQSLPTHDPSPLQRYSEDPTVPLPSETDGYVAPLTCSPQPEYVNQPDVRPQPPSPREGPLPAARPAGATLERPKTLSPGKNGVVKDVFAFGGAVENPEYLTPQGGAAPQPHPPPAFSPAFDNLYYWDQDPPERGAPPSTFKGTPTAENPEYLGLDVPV

SMILES	viability [1] [%]	Her2 level [2]	viability [3]	viability [4]	viability [5]	differential viability (reversal) ([6]; H69AR cells + 2 uM doxorubicin)	viability [6, 9] [%]	viability [6, 10] [%]	inhibition [7]	inhibition [8]
CCC1(C)Cc2c(C#N)c(N)n(-c3ccccc3)c(=O)c2CO1 (stereo not given)	100	106% (inactive)	100% (inactive)	104% (inactive)	109% (inactive)	19.4% (inactive)	89.7	109	-0.13% (inactive)	-3.64% (inactive)
COc1ccc(C2CC(=O)c3c(C)nc(N4CCN(c5ccccc5)CC4)nc3C2)cc1 (stereo not given)	90	88% (inactive)	90% (inactive)	98.5% (inactive)	97.3% (inactive)	19% (inactive)	78.3	97.3	0.79% (inactive)	-5.9% (inactive)
Cc1cccc(-c2nc(CN3CCCC(C(=O)NC4CCCC4)C3)c(C)o2)c1 (stereo not given)	86	86.5% (inactive)	86% (inactive)	72.3% (inactive)	84.2% (inactive)	-11.2% (inactive)	95.4	84.2	1.73% (inactive)	2.9% (inactive)
CCOc1ccc2ccccc2c1/C=N/n1cncn1	99.5	101% (inactive)	99.5% (inactive)	87% (inactive)	92.3% (inactive)	-11.2% (inactive)	103	92.3	-5.53% (inactive)	1.64% (inactive)
CCOC(=O)c1ccc(N2C(=O)CC(N3CCN(C/C=C/c4ccccc4)CC3)C2=O)cc1 (stereo not given)	84	91.5% (inactive)	84% (inactive)	91.4% (inactive)	84.3% (inactive)	-1.62% (inactive)	85.9	84.3	-0.64% (inactive)	-2.5% (inactive)
CCOC(=O)C(NC(C)=O)(Nc1ccc(S(=O)(=O)Nc2nccs2)cc1)C(F)(F)F (stereo not given)	120	106% (inactive)	120% (inactive)	102% (inactive)	109% (inactive)	3.07% (inactive)	106	109	0.39% (inactive)	8.57% (inactive)
CC(=O)N1CCc2cc(S(=O)(=O)CCC(=O)N3CCN(c4ccccn4)CC3)ccc21	91.5	98% (inactive)	91.5% (inactive)	105% (inactive)	98% (inactive)	6.38% (inactive)	91.6	98	4.67% (inactive)	12% (inactive)
CCN(CC)c1nc2nonc2nc1N(CC)CC	101	92% (inactive)	101% (inactive)	110% (inactive)	104% (inactive)	4.4% (inactive)	99.2	104	-6.53% (inactive)	3.17% (inactive)
CNC(=O)c1nnn(Cc2ccccc2)c1NC(C)=O	97.5	105% (inactive)	97.5% (inactive)	104% (inactive)	88.9% (inactive)	-7.25% (inactive)	96.1	88.9	1.35% (inactive)	12.5% (inactive)
CCOC(=O)c1sc(=NC(=O)c2ccc(OC)c(OC)c2)n(C)c1C	121	84% (inactive)	121% (inactive)	108% (inactive)	65% (inactive)	-6.65% (inactive)	71.7	65	-5.06% (inactive)	-0.16% (inactive)
O=C(COC(=O)c1cncc(Br)c1)NCCC1=CCCCC1	93.5	93% (inactive)	93.5% (inactive)	101% (inactive)	97.5% (inactive)	9.04% (inactive)	88.4	97.5	-1.28% (inactive)	-1.33% (inactive)
Cn1c(-n2c(-c3ccco3)nc3ccccc3c2=O)nc2ccccc21	83	98% (inactive)	83% (inactive)	89.9% (inactive)	90.3% (inactive)	5.28% (inactive)	85	90.3	-1.47% (inactive)	6.56% (inactive)
Cc1nc(NCc2ccco2)c2oc3ccccc3c2n1	114	87% (inactive)	114% (inactive)	100% (inactive)	80.6% (inactive)	-1.13% (inactive)	81.8	80.6	-6.4% (inactive)	4.44% (inactive)
COCCn1c(C)cc(C(=O)COC(=O)CCN2C(=O)c3ccccc3C2=O)c1C	94.5	98.5% (inactive)	94.5% (inactive)	97.9% (inactive)	96.6% (inactive)	5.55% (inactive)	91.1	96.6	-5.33% (inactive)	0.65% (inactive)
Cc1cc(C)c2c(C)nn(C3CCCCC3)c2n1	81.5	114% (inactive)	81.5% (inactive)	80.8% (inactive)	95.5% (inactive)	12.3% (inactive)	83.2	95.5	6.62% (inactive)	14.1% (inactive)
COc1ccc(NC(=O)CSc2nnc(-c3ccccc3C)n2C)cc1	96.5	108% (inactive)	96.5% (inactive)	113% (inactive)	100% (inactive)	13.8% (inactive)	86.4	100	-4.55% (inactive)	-5.17% (inactive)

SMILES	viability [1] [%]	Her2 level [2]	viability [3]	viability [4]	viability [5]	differential viability (reversal) ([6]; H69AR cells + 2 uM doxorubicin)	viability [6, 9] [%]	viability [6, 10] [%]	inhibition [7]	inhibition [8]
CCOC(=O)C(C)Sc1nc2c(cnn2-c2ccc(C)cc2)c(=O)[nH]1 (stereo not given)	83	85.5% (inactive)	83% (inactive)	51.8% (inactive)	14.4% (active)	-58.2% (inactive)	72.6	14.4	-2.53% (inactive)	-11.2% (inactive)
CC1(C)CC(=O)C(C(=O)CCCCC(=O)C2C(=O)CC(C)(C)CC2=O)C(=O)C1	99.5	158% (inactive)	99.5% (inactive)	98.4% (inactive)	95.1% (inactive)	6.97% (inactive)	88.2	95.1	0.53% (inactive)	-0.5% (inactive)
Cc1ccc(S(=O)(=O)N2CCCC2C(=O)n2nc(C)cc2C)cc1 (stereo not given)	114	90% (inactive)	114% (inactive)	90.1% (inactive)	83.5% (inactive)	2.58% (inactive)	80.9	83.5	-7.97% (inactive)	3.67% (inactive)
O=S(=O)(Nc1ccccn1)c1ccc(Oc2ccccc2)cc1	88	87.5% (inactive)	88% (inactive)	87.8% (inactive)	98.8% (inactive)	10.5% (inactive)	88.3	98.8	-2.57% (inactive)	-1.11% (inactive)
O=C(NCCCNC(=O)c1ccccn1)c1ccccn1	106	75% (inactive)	106% (inactive)	79.6% (inactive)	91.5% (inactive)	-0.68% (inactive)	92.1	91.5	-5.89% (inactive)	-3.49% (inactive)
CCOC(=O)c1ccc(NC(=O)CSc2n[nH]c(-c3ccncc3)n2)cc1	87.5	102% (inactive)	87.5% (inactive)	80% (inactive)	87.7% (inactive)	-1.68% (inactive)	89.4	87.7	-3.11% (inactive)	1.27% (inactive)
CCOC(=O)C1C2C=CC3(CN(c4cccc(Cl)c4)C(=O)C13)O2 (stereo not given)	86	80% (inactive)	86% (inactive)	91.2% (inactive)	97.5% (inactive)	1.17% (inactive)	96.3	97.5	-4.4% (inactive)	0.17% (inactive)
O=C(c1ccccc1)c1ccncc1	100	76.5% (inactive)	100% (inactive)	100% (inactive)	92.4% (inactive)	-3.62% (inactive)	96	92.4	-6.05% (inactive)	5.33% (inactive)
CCNC(=O)C1CC(=O)N(Cc2ccc3c(c2)OCO3)C(=Nc2ccc(F)cc2)S1 (stereo not given)	124	112% (inactive)	124% (inactive)	85.6% (inactive)	82.6% (inactive)	-5.16% (inactive)	87.8	82.6	-6.58% (inactive)	-6.98% (inactive)
O=C(CCSc1nnc(-c2ccncc2)o1)Nc1ccccc1	90.5	80.5% (inactive)	90.5% (inactive)	108% (inactive)	100% (inactive)	10.3% (inactive)	89.8	100	-0.79% (inactive)	5.27% (inactive)
COC(=O)c1ccc(CNC(=O)COc2ccccc2Br)o1	93	108% (inactive)	93% (inactive)	100% (inactive)	103% (inactive)	15% (inactive)	87.6	103	-3.33% (inactive)	-10% (inactive)
O=C(Nc1ccccc1)N1C(=O)C2(OCCO2)c2ccccc21	114	118% (inactive)	114% (inactive)	100% (inactive)	87% (inactive)	-11.8% (inactive)	98.8	87	-0.79% (inactive)	1.64% (inactive)
COc1cc(S(=O)(=O)N2CCC(N3CCCCC3)CC2)ccc1-n1cnnn1	92.5	108% (inactive)	92.5% (inactive)	98.3% (inactive)	98% (inactive)	8.69% (inactive)	89.3	98	-3.78% (inactive)	-6.35% (inactive)
CSc1ccccc1NC(=O)c1c(Br)cnn1C	89.5	94.5% (inactive)	89.5% (inactive)	79.2% (inactive)	101% (inactive)	6.58% (inactive)	94.2	101	-2.6% (inactive)	-4.44% (inactive)
CCN(CC)Cc1csc(C(N)=O)c1	108	107% (inactive)	108% (inactive)	104% (inactive)	98.1% (inactive)	5.04% (inactive)	93.1	98.1	-1.22% (inactive)	0.32% (inactive)
COc1cccc(-c2noc(C3CCCN(C(=O)Cc4ccccc4)C3)n2)c1 (stereo not given)	95	94% (inactive)	95% (inactive)	104% (inactive)	85% (inactive)	-2.34% (inactive)	87.3	85	-0.65% (inactive)	-3.97% (inactive)
